Only a selection was taken, and hits are over-represented in it overall.
GASC1 inh – inhibitors of GASC-1 (KDM4C) histone demethylase, primary screen, biochemical, single concentration HTS; AID 720574, 2013; GST-KDM4C 2-372, H3K9me3 peptide, LANCE TR-FRET; Lysine-specific demethylase 4C (Homo sapiens), Q9H3R0; inhibition, % at 12.5 µM; 0.15% of 96,000 active;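 active means mean replicate inhibition above about 25%, with at least 55% of replicates also reaching it, limit read from the data, passing the limit was not always enough; inconclusive means only one of those two conditions met; inactive means neither condition met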
Target sequence (Q9H3R0 2-372 limits assumed): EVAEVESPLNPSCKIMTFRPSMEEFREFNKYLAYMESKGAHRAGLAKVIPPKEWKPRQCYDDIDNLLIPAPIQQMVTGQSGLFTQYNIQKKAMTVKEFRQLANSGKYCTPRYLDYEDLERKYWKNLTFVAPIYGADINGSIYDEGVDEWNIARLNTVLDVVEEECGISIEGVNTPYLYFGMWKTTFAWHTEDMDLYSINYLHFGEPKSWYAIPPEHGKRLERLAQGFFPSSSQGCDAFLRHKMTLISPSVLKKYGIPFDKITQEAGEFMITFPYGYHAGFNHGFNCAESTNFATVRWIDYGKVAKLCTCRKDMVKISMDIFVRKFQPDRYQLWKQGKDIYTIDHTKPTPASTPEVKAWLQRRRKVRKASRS
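System – N-terminal GST-fused human GASC-1 (KDM4C) fragment, residues 2-372 · Input – enzyme final amount 10 nM · Technique – LANCE TR-FRET, Eu antibody, ULight-streptavidin, EDTA, ex 340 nm, em 618/671 nm · Medium – HEPES buffer, pH 7.5, plus ascorbate · Incubation – enzyme reaction 30 min, then detection 60 min, both room temperature · Reagent – H3K9me3 peptide with Fe(II)/2OG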
IDH1 mut inh – inhibitors of IDH1 R132H reductase, primary screen, biochemical, plate reader, single point | inhibition, % at 10 µM | 0.18% of 70,000 active | diaphorase/resazurin fluorescence, 60 min | Isocitrate dehydrogenase [NADP] cytoplasmic (Homo sapiens), O75874 | AID 624101, 2012; in the data active means inhibition above about 34%; inconclusive means no clear call, values can overlap the other calls; inactive means below about 11%;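 further: 0% = DMSO and 100% = no enzyme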
Target sequence (O75874 whole entry R132H): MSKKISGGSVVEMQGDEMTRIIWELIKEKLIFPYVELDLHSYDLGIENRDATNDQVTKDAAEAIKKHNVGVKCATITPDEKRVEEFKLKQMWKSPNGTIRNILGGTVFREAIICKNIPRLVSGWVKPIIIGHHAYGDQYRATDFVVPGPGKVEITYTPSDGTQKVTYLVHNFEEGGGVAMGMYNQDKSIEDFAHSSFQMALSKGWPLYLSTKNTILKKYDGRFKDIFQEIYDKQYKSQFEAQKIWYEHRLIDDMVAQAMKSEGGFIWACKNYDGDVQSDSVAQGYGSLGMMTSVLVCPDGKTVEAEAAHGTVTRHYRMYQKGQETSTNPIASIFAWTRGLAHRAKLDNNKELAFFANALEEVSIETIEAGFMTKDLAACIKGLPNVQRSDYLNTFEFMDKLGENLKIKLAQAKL
T cruzi growth-1 – T. cruzi intracellular proliferation inhibitors, primary screen, cell-based, beta-gal Tulahuen parasites, NIH3T3 host, luminescence | T. cruzi beta-gal in NIH3T3, GalScreen luminescence, 90 h | inhibition, % at 8.34 µM | 5.9% of 77,000 active | AID 624255, 2012;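 active means mean inhibition above about 93%, with at least 55% of replicates each passing it, limit read from the data, passing the limit was not always enough; inconclusive means only one of those two conditions holds; inactive means neither condition holds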
T cruzi growth-2 – T. cruzi intracellular proliferation inhibitors, confirmation, cell-based, NIH3T3 host, beta-gal parasite, luminescence, cherry-pick; shares compounds with T cruzi growth-1; T. cruzi beta-gal in NIH3T3, GalScreen luminescence, 90 h; inhibition, % at 8.35 µM; 72% of 5,600 active; AID 651739, 2012;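 active means mean replicate inhibition above about 95% and at least 55% of replicates individually reaching it, limit read from the data; inconclusive means only one of the two criteria is met; inactive means neither criterion is met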
T cruzi growth-3 – inhibitors of intracellular T. cruzi replication, confirmation, NIH3T3 host cells, beta-gal parasites, cherry-pick, set 2; shares compounds with T cruzi growth-1; T. cruzi beta-gal in NIH3T3, GalScreen luminescence, 90 h; inhibition, % at 2.09 µM; 21% of 5,600 active;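 active means mean inhibition above about 95%, with at least 55% of replicates also reaching it, limit read from the data; inconclusive means meets just one of the two conditions; inactive means meets neither condition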;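 further: plate controls were neutral control median for no effect and positive control median for full effect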
3T3 cytotox – cytotoxicity in mouse NIH/3T3 fibroblasts, confirmation, cytotoxicity control for T. cruzi proliferation inhibitor project, cell-based, cherry-pick, single point | cytotoxicity (signal decrease), % at 8.35 µM | 14% of 5,600 active | AID 651742, 2012 | NIH/3T3 viability, CellTiter-Glo ATP luminescence, 90 h | shares compounds with T cruzi growth-1;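 active means mean signal decrease across replicates above about 35% based on untreated-well scatter, with enough replicates individually passing, limit read from the data; inconclusive means no rule stated though some were filed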;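 further: 0% = median of neutral control wells and 100% = median of positive control wells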
NIH3T3 tox 2 – NIH/3T3 fibroblast cytotoxicity, confirmation, cytotoxicity control, cell-based, cherry-pick, single point, set 2 | NIH/3T3 viability, CellTiter-Glo ATP luminescence, 90 h | 56% of 5,600 active | inhibition, % at 24.9 µM | shares compounds with T cruzi growth-1;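 active means mean loss of cell viability signal at or above a set limit, and enough replicates individually reaching it; inconclusive means meets only the mean limit or only the replicate share; inactive means meets neither condition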;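 further: 0% = median of neutral control wells and 100% = median of positive control wells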
An asterisk follows results filed as active; ? = inconclusive; nt = not tested or not shown.

SMILES	GASC1 inh	IDH1 mut inh	T cruzi growth-1	T cruzi growth-2	T cruzi growth-3	3T3 cytotox	NIH3T3 tox 2
O=C(c1cnccn1)N1CC[C@@H]2[C@H]1c1cc(-c3ccccc3F)ccc1N[C@@H]2CO	-0.5	nt	100.0*	106.9*	28.2	20.3	44.1*
COc1cccc(NC(=O)N(C)C[C@@H]2Oc3cc(-c4ccccc4F)ccc3S(=O)(=O)N([C@H](C)CO)C[C@@H]2C)c1	nt	0.3	97.8*	111.1*	55.2	22.1	49.9*
N#C[C@@H]1[C@@H](c2ccc(/C=C/c3ccccc3)cc2)[C@@H](CO)N1C(=O)C1CCCC1	-0.1	nt	25.7	nt	nt	nt	nt
O=C(C1CCCC1)N1CCCCN2[C@H](CO)[C@@H](c3ccc(-c4cccc(F)c4)cc3)[C@H]2C1	nt	nt	111.0*	104.4*	16.6	-0.6	103.9*
COc1cccc(S(=O)(=O)N(C)C[C@@H]2Oc3cc(Br)ccc3S(=O)(=O)N([C@@H](C)CO)C[C@@H]2C)c1	-2.4	nt	nt	nt	nt	nt	nt
Cc1nnc(SCC(=O)Nc2ccc(C)c(Cl)c2)s1	nt	-0.3	nt	nt	nt	nt	nt
COCC#Cc1ccc2c(c1)O[C@H](CN(C)C(=O)CC1CC1)[C@@H](C)CN([C@H](C)CO)S2(=O)=O	-1.2	-0.9	89.9	nt	nt	nt	nt
OC[C@@H]1[C@H](c2ccc(-c3cccc(F)c3)cc2)[C@H]2CN(Cc3cncnc3)CCCCN12	-1.5	nt	95.6*	73.1	70.4	20.0	102.1*
Cc1ccc(S(=O)(=O)Nc2ccc3c(c2)C(=O)N([C@H](C)CO)C[C@H](C)[C@@H](CN(C)CC2CC2)O3)cc1	0.0	nt	-28.5	nt	nt	nt	nt
C[C@@H](O)C#Cc1ccc([C@H]2[C@@H](CO)N3CCCCN(C(=O)c4cccc(F)c4)C[C@@H]23)cc1	-0.8	nt	99.7*	87.7	60.3	2.1	22.1
CC(C)CC#Cc1cnc2c(c1)C(=O)N([C@H](C)CO)C[C@@H](C)[C@H](CN(C)C(=O)Nc1cc(F)ccc1F)O2	0.1	nt	106.7	nt	nt	nt	nt
Cc1cccc(S(=O)(=O)N2CCCCN3[C@H](CO)[C@@H](c4ccc(C#C[C@H](C)O)cc4)[C@@H]3C2)c1	-0.2	nt	80.2	nt	nt	nt	nt
C/C=C/c1ccc2c(c1)O[C@H](CN(C)C(=O)Nc1cccc(F)c1)[C@H](C)CN([C@H](C)CO)S2(=O)=O	0.9	0.2	104.6*	99.1*	78.0	20.6	39.3*
C[C@@H]1CN([C@@H](C)CO)C(=O)c2cc(C#Cc3ccccc3)cnc2O[C@H]1CN(C)C(=O)C1CC1	0.0	-1.6	57.4	nt	nt	nt	nt
OC[C@H]1[C@H](c2ccc(-c3ccccc3F)cc2)[C@@H]2CN(Cc3ccncc3)CCCCN12	2.4	nt	105.7*	101.2*	74.2	30.0	102.7*
O=C(CSc1nnc(-c2ccccc2Cl)n1-c1ccccc1)Nc1ccccc1C(F)(F)F	nt	-0.2	nt	nt	nt	nt	nt
CNC[C@H]1Oc2c(cccc2N(C)C)C(=O)N([C@H](C)CO)C[C@@H]1C	0.1	1.7	47.6	nt	nt	nt	nt
COc1ccc(S(=O)(=O)Nc2ccc3c(c2)C(=O)N([C@H](C)CO)C[C@H](C)[C@H](CN(C)S(=O)(=O)c2ccc(F)cc2)OCCCC[C@@H](C)O3)cc1	-0.9	-0.4	-2.0	nt	nt	nt	nt
C/C=C/c1ccc2c(c1)O[C@H](CN(C)Cc1cccc(F)c1)[C@@H](C)CN([C@@H](C)CO)S2(=O)=O	-0.9	-6.4	nt	nt	nt	nt	nt
C[C@@H](O)C#Cc1ccc2c(c1)O[C@@H](CN(C)C(=O)Nc1ccccc1)[C@@H](C)CN([C@@H](C)CO)S2(=O)=O	nt	nt	71.3	nt	nt	nt	nt
COc1ccccc1-c1ccc([C@H]2[C@H](CO)N3CCCCN(Cc4ccncc4)C[C@@H]23)cc1	3.9	nt	77.3	nt	nt	nt	nt
Cc1noc(C)c1S(=O)(=O)Nc1ccc2c(c1)C(=O)N([C@@H](C)CO)C[C@@H](C)[C@H](CN(C)S(=O)(=O)c1c(C)noc1C)OCCCC[C@H](C)O2	1.9	0.2	nt	nt	nt	nt	nt
N#C[C@H]1[C@@H](c2ccc(C#Cc3cccc(F)c3)cc2)[C@H](CO)N1C(=O)C1CCC1	-2.4	nt	100.0*	95.6*	104.7*	19.7	103.1*
CCCNC(=O)N(C)C[C@H]1Oc2ncc(-c3ccccc3)cc2C(=O)N([C@@H](C)CO)C[C@H]1C	-0.4	-0.4	-21.2	nt	nt	nt	nt
Cc1nn(CC(=O)NCc2ccccc2Cl)c(C)c1[N+](=O)[O-]	nt	0.1	nt	nt	nt	nt	nt
SMILES	GASC1 inh	IDH1 mut inh	T cruzi growth-1	T cruzi growth-2	T cruzi growth-3	3T3 cytotox	NIH3T3 tox 2
C[C@H]1CN([C@@H](C)CO)C(=O)c2cccc(N(C)C)c2O[C@@H]1CN(C)Cc1ccc(Cl)c(Cl)c1	-0.1	1.8	100.3*	108.2*	47.5	16.2	103.4*
N#C[C@@H]1[C@@H](c2ccc(C3=CCCC3)cc2)[C@H](CO)N1C(=O)c1cccc(F)c1	-3.9	nt	61.5	nt	nt	nt	nt
C[C@@H]1CN([C@H](C)CO)C(=O)c2cc(NC(=O)NC3CCCCC3)ccc2O[C@H]1CN(C)Cc1ccc(-c2ccccc2)cc1	-0.6	nt	105.3*	103.6*	13.4	25.4	17.0
COc1ccc(S(=O)(=O)N(C)C[C@H]2Oc3ccc(NC(=O)c4ccncc4)cc3C(=O)N([C@H](C)CO)C[C@H]2C)cc1	-0.9	-2.2	6.5	nt	nt	nt	nt
Cn1cnc(CCNC(=O)C[C@H]2CC[C@@H]3[C@H](COC[C@H](O)CN3C(=O)Nc3ccc(C(F)(F)F)cc3)O2)c1	1.8	nt	?	83.8	-6.7	6.1	1.7
C[C@H]1CN([C@@H](C)CO)C(=O)c2cc(C#CCN(C)C)cnc2O[C@@H]1CN(C)Cc1cccc(C(=O)O)c1	0.1	0.3	-75.6	nt	nt	nt	nt
C[C@@H]1CN([C@H](C)CO)S(=O)(=O)c2ccc(Br)cc2O[C@@H]1CN(C)S(=O)(=O)c1ccc(F)cc1	-3.7	-6.1	87.4	nt	nt	nt	nt
COc1cccc(-c2ccc3c(c2)[C@H]2[C@H](CCN2C(=O)Cc2ccncc2)[C@H](CO)N3)c1	-2.3	nt	104.0*	94.6	61.8	4.2	15.1
